Source: ChEMBL document CHEMBL4043092, “Neuroprotective and Antineuroinflammatory Effects of Hydroxyl-Functionalized Stilbenes and 2-Arylbenzo[b]furans” (J Med Chem, 2017)

Assays:
Cortical neurone [1] = experiment: Neuroprotective activity against fibril amyloid beta (25 to 35)-induced cell death in Sprague-Dawley rat 5 day old neonatal primary cortical neurons assessed as cell death at maximum non toxic concentration pretreated for 2 hrs followed by 10 uM fibril amyloid beta (25 to 35) addition measured after 48 hrs by MTT assay (reference value: 39.20 +/- 0.88%); format: functional
Summary of the method: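 Rat cortical neurons from pups, papain-dissociated, cytosine arabinoside (5 μM, 1 day) to remove non-neuronal cells, used at DIV5. Vehicle 0.1% DMSO or compound pretreatment before fAβ25–35 (aged 1 week at 37 °C). Viability by MTT reduction: 0.5 mg/mL for 1 h, formazan dissolved in DMSO, OD600. Mean ± SD of three independent experiments.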

[2] = Anti-inflammatory activity in Sprague-Dawley rat primary mixed glial cells assessed as inhibition of LPS-induced NO production at 50 uM pretreated for 2 hrs followed by LPS addition measured after 48 hrs by Griess assay (reference value: 100%); format: functional, Primary glial cell; set-up: scale not given: the % may be the effect or the level left
Cortical neurone [3] = experiment: Neuroprotective activity against glutamate-induced cell death in Sprague-Dawley rat 10 days old neonatal primary cortical neurons assessed as cell death at maximum non toxic concentration pretreated for 2 hrs followed by 30 uM glutamate addition measured after 24 hrs by MTT assay (reference value: 41.22 +/- 3.40%); format: functional

| Compound | Activity (Cortical neurone [1]) [%] | Activity [2] [%] | Activity (Cortical neurone [3]) [%] |
| --- | --- | --- | --- |
| COc1cc(/C=C/c2ccccc2O)c(Br)c(OC)c1OC | 37.67 | 105.48 | 47.1 |
| CCOC(=O)/C=C/c1c(/C=C/c2ccc(OC)cc2)cc(OC)c(OC)c1OC | 36.93 | 59.11 | 41.07 |
| CCOC(=O)/C=C/c1cccc(/C=C/c2cc(OC)c(OC)c(OC)c2)c1 | 35.98 | 75.6 | 43.29 |
| COc1ccc(/C=C/c2cc(Br)cc(OC)c2O)cc1OC | 41.5 | 88.34 | 42.09 |
| CCOC(=O)/C=C/c1cc2c(cc1/C=C/c1cc(OC)c(OC)c(OC)c1)OCO2 | 41.76 | 127.76 | 43.95 |
| CCOC(=O)/C=C/c1cc(/C=C/c2ccc3c(c2)OCO3)c(O)c(OC)c1 | 39.08 | 139.87 | 41.26 |
| COc1cc(/C=C/c2ccc3c(c2)OCO3)cc(OC)c1OC | 45.46 | 83.73 | 36.43 |
| Oc1cc(-c2cc3cc(Br)cc(O)c3o2)cc(O)c1O | 45.8 | 106.67 | 43.67 |
| CCOC(=O)/C=C/c1cc(OC)c(OC)cc1/C=C/c1ccccc1O | 36.56 | 73.27 | 43.3 |
| CCOC(=O)/C=C/c1ccc(OC)c(O)c1/C=C/c1ccc(OC)c(OC)c1 | 38.07 | 106.26 | 44.3 |
| CCOC(=O)/C=C/c1cc(OC)c(OC)cc1/C=C/c1cc(OC)c(OC)c(OC)c1 | 41.59 | 123.48 | 39.47 |
| Oc1ccc(-c2cc3cc(Br)cc(O)c3o2)cc1 | 30.1 | 101.84 | 33.02 |
| COc1cc(Br)c(/C=C/c2cc(Br)cc(OC)c2O)cc1OC | 38.78 | 94.57 | 41.17 |
| COc1cc(Br)c(/C=C/c2cccc(OC)c2O)cc1OC | 39.67 | 102.71 | 42.89 |
| CCOC(=O)/C=C/c1ccc(/C=C/c2cc(OC)c(OC)c(OC)c2)cc1 | 44.43 | 91.44 | 44.56 |
| COc1ccc(Br)c2cc(-c3ccc4c(c3)OCO4)oc12 | 43.98 | 202.71 | 46.84 |
| COc1cccc(/C=C/c2ccc3c(c2)OCO3)c1O | 46.98 | 101 | 38.42 |
| CCOC(=O)/C=C/c1cc2c(cc1/C=C/c1cccc(OC)c1O)OCO2 | 41.57 | 75.33 | 41.64 |
| CCOC(=O)/C=C/c1cc2c(cc1/C=C/c1ccc(OC)cc1)OCO2 | 41.62 | 74.88 | 37.28 |
| COc1cccc(/C=C/c2ccc3c(c2)OCO3)c1OC | 38.18 | 95.92 | 44.02 |
| CCOC(=O)/C=C/c1cc(OC)c(OC)cc1/C=C/c1cccc(OC)c1O | 41.24 | 89.35 | 42.73 |
| CCOC(=O)/C=C/c1ccc(OC)c(O)c1/C=C/c1cc(OC)c(OC)c(OC)c1 | 42.53 | 114.19 | 43.06 |
| COc1ccc(/C=C/c2ccc3c(c2)OCO3)cc1O | 43.51 | 81.35 | 30.94 |
